Measurements published in ChEMBL document CHEMBL2311304, “Design, synthesis and in vitro and in vivo antitumor activities of novel bivalent β-carbolines” (Eur J Med Chem, 2013).

Key:
[1] = Antitumor activity in mouse Lewis lung cancer cells inoculated mouse assessed as tumor inhibition rate at one fifth of LD50 concentration once a day for consecutive 7 days by ip; assay type: functional, Cancer cell lines; design: scale not given: the % may be the effect or the level left
Procedure, shortened: (§1)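 Each tumour line was first grown in mice for 7 days, then harvested. Viable cells (2 × 10^6 per mouse) were injected s.c. into the armpit. Dosing began 24 h later: i.p., about one fifth of LD50, daily for 7 days, 10 female mice per group. […] Body weight was recorded every 3 days. Tumours were excised and weighed on day 21 to give inhibition rate.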

[2] = tested on: CT26; assay: Antitumor activity in mouse CT26 colon cancer cells inoculated mouse assessed as tumor inhibition rate at one fifth of LD50 concentration once a day for consecutive 7 days by ip; assay type: functional; design: scale not given: the % may be the effect or the level left; procedure, shortened: as §1
[3] = tested on: Mus musculus; assay: Toxicity in C57BL/6 mouse assessed as maximum weight loss at 40 mg/kg, ip; assay type: organism-based; design: dose 40 mg/kg, route intraperitoneal; details: in vivo
Procedure, shortened: (§2)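 Tumor-bearing mice, 10 females per group, were inoculated s.c. in the armpit with 2 × 10^6 viable tumor cells. Compound was given i.p. once daily for 7 consecutive days, starting 24 h after inoculation. […] Body weight was recorded every 3 days until sacrifice on day 21.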

[4] = tested on: Mus musculus; assay: Toxicity in C57BL/6 mouse assessed as liver damage at 1 to 500 mg/kg, ip for 14 days; assay type: organism-based; design: dose 1-500 mg/kg, route intraperitoneal; details: in vivo, 336 h
Procedure, shortened: (§3)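 Healthy C57BL/6 mice (9–12 weeks, 18–22 g) were fasted overnight with free access to water. Each received a single i.p. dose of 1.0–500 mg kg-1 in 0.5% CMC-Na, 10 mice per group (5 male, 5 female). Mice were watched continuously for 2 h, intermittently to 24 h, then occasionally to 14 days for tremor, twitch, jumping and supination. At day 14 they were killed and heart, liver and kidneys were examined macroscopically.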

[5] = tested on: Mus musculus; assay: Toxicity in C57BL/6 mouse assessed as kidney damage at 1 to 500 mg/kg, ip for 14 days; assay type: organism-based; design: dose 1-500 mg/kg, route intraperitoneal; details: in vivo, 336 h; procedure, shortened: as §3
[6] = tested on: Mus musculus; assay: Toxicity in C57BL/6 mouse assessed as heart damage at 1 to 500 mg/kg, ip for 14 days; assay type: organism-based; design: dose 1-500 mg/kg, route intraperitoneal; details: in vivo, 336 h; procedure, shortened: as §3
[7] = tested on: Mus musculus; assay: Neurotoxicity in C57BL/6 mouse at 1 to 500 mg/kg, ip for 14 days; assay type: toxicity, organism-based; design: dose 1-500 mg/kg, route intraperitoneal; details: in vivo, 336 h; procedure, shortened: as §3
[8] = tested on: SK-OV-3; assay: Cytotoxicity against human ovary adenocarcinoma SKOV3 cells assessed as reduction in optical density by MTT assay; assay type: functional, cell-based; details: SK-OV-3, Female gonad
Procedure, shortened: (§4)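 Cells were cultured in RPMI-1640 with 10% (v/v) fetal calf serum, 100 µg ml-1 penicillin and 100 µg ml-1 streptomycin at 37 °C in humidified 5% CO2. Compounds were dissolved in DMSO, with final DMSO at 2% (v/v) or lower. MTT staining was used, with three replicate wells per point. IC50 is the concentration giving a 50% drop in optical density versus untreated cells.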

[9] = tested on: KB; assay: Cytotoxicity against human epidermoid carcinoma of the nasopharynx KB cells assessed as reduction in optical density by MTT assay; assay type: functional, cell-based; procedure, shortened: as §4
[10] = tested on: A-375; assay: Cytotoxicity against human malignant melanoma A375 cells assessed as reduction in optical density by MTT assay; assay type: functional, cell-based; procedure, shortened: as §4
[11] = tested on: BGC-823; assay: Cytotoxicity against human gastric carcinoma BGC823 cells assessed as reduction in optical density by MTT assay; assay type: functional, cell-based; procedure, shortened: as §4
[12] = Antitumor activity in mouse Sarcoma 180 cells inoculated mouse assessed as tumor inhibition rate at one fifth of LD50 concentration once a day for consecutive 7 days by ip; assay type: functional; design: scale not given: the % may be the effect or the level left; procedure, shortened: as §1
[13] = tested on: Mus musculus; assay: Toxicity in C57BL/6 mouse assessed as maximum weight loss at 10 mg/kg, ip; assay type: organism-based; design: dose 10 mg/kg, route intraperitoneal; details: in vivo
[14] = Acute toxicity in ip treated C57BL/6 mouse for 14 days; assay type: organism-based; details: in vivo
Procedure, shortened: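 C57BL/6 mice (9–12 weeks, 18–22 g) were fasted overnight with free water. They received single i.p. doses of 1.0–500 mg kg-1 in 0.5% CMC-Na, 10 mice per group (5 male, 5 female). Mice were watched continuously for 2 h, then intermittently to 24 h, then occasionally to 14 days. Heart, liver and kidneys were checked macroscopically. LD50 was derived graphically.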

[15] = tested on: 769-P; assay: Cytotoxicity against human renal carcinoma 769-P cells assessed as reduction in optical density by MTT assay; assay type: functional, cell-based; procedure, shortened: as §4
[16] = tested on: H22; assay: Antitumor activity in mouse H22 liver cancer cells inoculated mouse assessed as tumor inhibition rate at one fifth of LD50 concentration once a day for consecutive 7 days by ip; assay type: functional; design: scale not given: the % may be the effect or the level left; procedure, shortened: as §1
[17] = tested on: B16; assay: Antitumor activity in mouse B16 melanoma cell lines cells inoculated mouse assessed as tumor inhibition rate at one fifth of LD50 concentration once a day for consecutive 7 days by ip; assay type: functional; design: scale not given: the % may be the effect or the level left; procedure, shortened: as §1
[18] = tested on: Mus musculus; assay: Toxicity in C57BL/6 mouse assessed as maximum weight loss at 50 mg/kg, ip; assay type: organism-based; design: dose 50 mg/kg, route intraperitoneal; details: in vivo
[19] = tested on: Mus musculus; assay: Toxicity in C57BL/6 mouse assessed as maximum weight loss at 7.5 mg/kg, ip; assay type: organism-based; design: dose 7.5 mg/kg, route intraperitoneal; details: in vivo
[20] = tested on: Mus musculus; assay: Toxicity in C57BL/6 mouse assessed as maximum weight loss at 30 mg/kg, ip; assay type: organism-based; design: dose 30 mg/kg, route intraperitoneal; details: in vivo; procedure, shortened: as §2

| SMILES | Activity [1] [%] | Activity [2] [%] | Activity [3] [%] | Activity [4] | Activity [5] | Activity [6] | Activity [7] | IC50 [8] [µM] | IC50 [9] [µM] | IC50 [10] [µM] | IC50 [11] [µM] | Activity [12] [%] | Activity [13] [%] | LD50 at 336 h [14] [mg/kg] | IC50 [15] [µM] | Activity [16] [%] | Activity [17] [%] | Activity [18] [%] | Activity [19] [%] | Activity [20] [%] |
| --- | --- | --- | --- | --- | --- | --- | --- | --- | --- | --- | --- | --- | --- | --- | --- | --- | --- | --- | --- | --- |
| c1ccc2c(c1)c1ccncc1n2CCCCn1c2ccccc2c2ccncc21 | 34.2 | 39.7 | 14.5 | Non-toxic | Non-toxic | Non-toxic | Non-toxic | > 200 | > 200 | > 200 | 59.7 |  |  |  |  |  |  |  |  |  |
| CCOC(=O)c1cc2c(cn1)[nH]c1ccccc12 |  |  |  |  |  |  | Non-toxic | 92.6 | > 200 | > 200 | > 200 | 35.2 | 11.8 | 32.6 | 175 |  |  |  |  |  |
| Cc1nccc2c3ccccc3n(CCCCn3c4ccccc4c4ccnc(C)c43)c12 | 40.4 | 50.8 | 21.5 | Non-toxic | Non-toxic | Non-toxic | Non-toxic | 4.8 | 6.4 | 13.1 | 22.3 | 56.2 |  |  | 6.5 | 42.3 | 29.9 |  |  |  |
| Cc1nccc2c3ccc(OC(C)C)cc3n(CCCCCCn3c4cc(OC(C)C)ccc4c4ccnc(C)c43)c12 | 49.6 | 51.2 | 10.2 | Non-toxic | Non-toxic | Non-toxic | Non-toxic | 17.1 | 19.8 | 18.5 | 194 | 40.6 |  |  | 95.4 | 39.7 | 20.5 |  |  |  |
| c1cncc(-c2nccc3c4ccccc4n(CCCCCCn4c5ccccc5c5ccnc(-c6cccnc6)c54)c23)c1 | 43.2 | 50.6 |  | Non-toxic | Non-toxic | Non-toxic | Non-toxic | 14.9 | 13.3 | 5.3 | 14.1 | 40.5 |  |  | > 200 | 35 | 24.3 | 11.9 |  |  |
| O=P1(N(CCCl)CCCl)NCCCO1 (configuration not stated) [CYCLOPHOSPHAMIDE ANHYDROUS] | 97.8 | 97.2 |  |  |  |  |  |  |  |  |  | 85.6 |  |  |  | 83.8 | 86.5 | 7.7 |  |  |
| COc1ccc2c3ccnc(C)c3n(CCCCn3c4cc(OC)ccc4c4ccnc(C)c43)c2c1 | 38.1 | 45.5 |  | Non-toxic | Non-toxic | Non-toxic | Non-toxic | 7.1 | 2.8 | 6.2 | 75.7 |  | 7.7 |  | 65.6 |  |  |  |  |  |
| COc1cc(-c2nccc3c4ccccc4n(CCCCCCn4c5ccccc5c5ccnc(-c6cc(OC)c(OC)c(OC)c6)c54)c23)cc(OC)c1OC | 43.3 | 45.8 | 7.2 | Non-toxic | Non-toxic | Non-toxic | Non-toxic | > 200 | > 200 | 5.9 | > 200 |  |  | 200 | 16.8 |  |  |  |  |  |
| Cc1nccc2c3ccccc3n(CCCCCCn3c4ccccc4c4ccnc(C)c43)c12 | 42.1 | 39.6 | 5.1 | Non-toxic | Non-toxic | Non-toxic | Non-toxic | 16.9 | 87.9 | 38 | 134 |  |  |  | 149 |  |  |  |  |  |
| c1ccc2c(c1)c1ccncc1n2CCCCCCn1c2ccccc2c2ccncc21 | 37.7 | 32.4 | 15 | Non-toxic | Non-toxic | Non-toxic | Non-toxic | 38.9 | 13.9 | 10.8 | 13.8 |  |  | 200 | 12.8 | 31.2 | 24.8 |  |  |  |
| COc1ccc2c(c1)[nH]c1c(C)nccc12 [HARMINE] | 34.1 |  |  |  |  |  | Toxic | 74.6 | 57.8 | 72.5 | 63.2 | 15.3 |  |  | 48.9 |  |  |  | 8.5 |  |
| c1ccc2c(c1)c1ccncc1n2CCCCCn1c2ccccc2c2ccncc21 | 42.5 | 48.6 |  | Non-toxic | Non-toxic | Non-toxic | Non-toxic | > 200 | > 200 | 10.2 | 23.5 | 43.8 |  |  | 15.3 | 40.4 | 26.1 |  |  | 10 |
